For data set [1], the system named is Mus musculus. Put plainly: Anti-seizure activity in CF1 mouse assessed as attenuation of psychomotor seizures at stimulus intensities of 44 mA at 400 mg/kg, ip measured at 0.25 to 4 hrs by 6 Hz limbic seizure test relative to control. Type of data set: functional. An outline of the steps:
(§1)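 Male CF-1 mice, n=8 per dose. 6 Hz, 3 s corneal stimulation at 32 or 44 mA. Compound given ip in miglyol840/DMSO (95%/5%). Time of peak effect found by testing at 0.25–4 h; dose-response run at that time. Protected if no stun, jaw/forelimb clonus, vibrissae twitching or Straub tail for ≥1 s. ED50 by Probit analysis.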

The target of another data set is Cytochrome P450 2C19 (Homo sapiens, UniProt P33261). In words: Inhibition of CYP2C19 in human liver microsomes using isoform-specific probe substrates incubated for 15 to 30 mins by LC-MS/MS analysis. Type of data set: ADME. In outline:
(§2)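 Pooled mixed-gender human liver microsomes 0.2 mg/mL in 100 mM potassium phosphate with 2 mM NADPH. Isoform-specific probe substrates near Km. Organic solvent ≤1% final. Incubated 37°C for 15–30 min, quenched with acetonitrile plus internal standard. Probe metabolites measured by LC-MS/MS; percent inhibition versus vehicle, IC50 by variable-slope sigmoid fit.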
A general note: Microsomes from liver hold many membrane-bound enzymes, among them those of drug oxidation.

A short description of data set [2]: Drug level in CD1 mouse brain at 400 mg/kg, ip after 0.5 hrs by LC-MS/MS analysis. Particulars: read-out: Drug uptake. Type of data set: ADME, organism-based. In outline:
(§3)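 Male mice fasted overnight and given ip dose in 95% Miglyol 840/5% DMSO. Plasma precipitated 3:1 with acetonitrile plus internal standard. Brain homogenized 3:1 in PBS, then acetonitrile extraction. LC-MS/MS in MRM mode, standard curve 1 ng/mL–10 μg/mL. Ratio = mean tissue (ng/g) over mean plasma (ng/mL) concentration.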

A short description of data set [3]: Toxicity in CF1 mouse assessed as induction of abdominal constriction measured at time of treatment by writhing test. To be noted: in vivo.
Data set [4] in a line: Drug level in CD1 mouse plasma at 400 mg/kg, ip after 8 hrs by LC-MS/MS analysis. Type of data set: ADME, organism-based. In outline: as §3
Data set [5] in a line: Ratio of drug level in brain to plasma in CD1 mouse at 400 mg/kg, ip after 1 hr by LC-MS/MS analysis. Type of data set: ADME, organism-based. Particulars: brain and plasma, read-out: BPR. In outline:
as §3

A short description of data set [6]: AUClast in CD1 mouse at 5 mg/kg, iv measured after 0.083 to 24 hrs by LC-MS/MS analysis. Type of data set: ADME, organism-based. Details: dose 5 mg/kg, time upper 24 hr, time lower 0.083 hr, route intravenous. Particulars: in vivo. An outline of the steps: (§4)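 Male CD-1 mice, 3 per route. Oral and ip at 20 mg/kg by gavage needle; iv at 5 mg/kg by tail vein. Vehicles were 20% DMA:40% PEG300:40% H2O for oral/iv and 5% DMSO:95% Neobee for ip. Blood sampled 0.083–24 h, plasma protein-precipitated with acetonitrile plus internal standard, LC-MS/MS (MRM). Non-compartmental analysis, linear trapezoidal AUC.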

Data set [7] concerns Mus musculus. In words: Anti-seizure activity in ip dosed CF1 mouse assessed as reduction in hindlimb tonic extension during seizure measured at 1 hr by MES test. Type of data set: functional. In outline: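 Male CF-1 mice, n=8 per dose, dosed ip as 0.5% HPMC suspension, tested 1 h later. Corneal 60 Hz, 50 mA, 2 s shock after 0.5% tetracaine applied to eyes. Protection = absence of hindlimb tonic extension. ED50 from four dose levels.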

The nature of data set [8]: Tmax in CD1 mouse at 20 mg/kg, ip measured after 0.083 to 24 hrs by LC-MS/MS analysis. Type of data set: ADME, organism-based. To be noted: in vivo.
Data set [9] can be described thus: Drug level in CD1 mouse brain at 400 mg/kg, ip after 2 hrs by LC-MS/MS analysis. Type of data set: ADME, organism-based. Particulars: read-out: Drug uptake. In outline: as §3
A short description of data set [10]: Drug level in CD1 mouse plasma at 400 mg/kg, ip after 0.5 hrs by LC-MS/MS analysis. Type of data set: ADME, organism-based. In outline:
as §3

Data set [11] in a line: Cmax in CD1 mouse at 5 mg/kg, iv measured after 0.083 to 24 hrs by LC-MS/MS analysis. Details: dose 5 mg/kg, route intravenous. Type of data set: ADME, organism-based. Particulars: in vivo. An outline of the steps:
as §4

Data set [12] can be described thus: Toxicity in CF1 mouse assessed as induction of abdominal constriction measured during 1 hr observation period by writhing test. To be noted: in vivo. In general terms: In writhing tests, fewer writhes than in controls are read as antinociception.
Data set [13] deals with Voltage-gated inwardly rectifying potassium channel KCNH2 (Homo sapiens, UniProt Q12809). Put plainly: Inhibition of human ERG.
The nature of data set [14]: Drug level in CD1 mouse brain at 400 mg/kg, ip after 1 hr by LC-MS/MS analysis. Type of data set: ADME, organism-based. To be noted: read-out: Drug uptake. An outline of the steps:
as §3

A short description of data set [15]: Drug level in CD1 mouse plasma at 400 mg/kg, ip after 2 hrs by LC-MS/MS analysis. Type of data set: ADME, organism-based. In outline:
as §3

Data set [16] deals with Mus musculus. Put plainly: Anti-seizure activity in CF1 mouse assessed as attenuation of psychomotor seizures at stimulus intensities of 32 mA at 400 mg/kg, ip measured at 0.25 to 4 hrs by 6 Hz limbic seizure test relative to control. Type of data set: functional. In outline:
as §1

The next data set is filed under the species Danio rerio. In words: Increase in ATP concentration in zebrafish at 1 uM incubated for 24 hrs by fluorometric ATP assay relative to control. Type of data set: functional. In outline:
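7 dpf zebrafish larvae, one per well, kept at 28.5°C for 24 h with compound in E3 buffer (DMSO stock). DMSO vehicle in control wells. Twelve fish per condition pooled, flash-frozen, homogenized in ATP buffer and centrifuged. ATP in the supernatant read by fluorescence at ex 535/em 587 nm, normalized to total protein (BCA), and expressed as nmole/mg relative to DMSO control. n = 7–13.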

The nature of data set [17]: AUClast in CD1 mouse at 20 mg/kg, po measured after 0.083 to 24 hrs by LC-MS/MS analysis. Type of data set: ADME, organism-based. On the set-up: time 0.083-24 hr, dose 20 mg/kg, route oral. To be noted: in vivo. In outline:
as §4

The target in the next data set is Cytochrome P450 3A4 (Homo sapiens, UniProt P08684). Put plainly: Inhibition of CYP3A4 in human liver microsomes using isoform-specific probe substrates incubated for 15 to 30 mins by LC-MS/MS analysis. Type of data set: ADME. An outline of the steps:
as §2

A short description of data set [18]: Cmax in CD1 mouse at 20 mg/kg, ip measured after 0.083 to 24 hrs by LC-MS/MS analysis. Type of data set: ADME, organism-based. To be noted: in vivo. On the set-up: dose 20 mg/kg, route intraperitoneal. In outline:
as §4

A short description of data set [19]: AUClast in CD1 mouse at 20 mg/kg, ip measured after 0.083 to 24 hrs by LC-MS/MS analysis. Type of data set: ADME, organism-based. On the set-up: time lower 0.083 hr, dose 20 mg/kg, time upper 24 hr, route intraperitoneal. To be noted: in vivo. In outline: as §4
A short description of data set [20]: Toxicity in CF1 mouse assessed as induction of motor impairment during acute (1 hr) observation period up to 800 mg/kg by rotarod assay. Type of data set: organism-based. To be noted: in vivo. An outline of the steps:
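Rotarod at 6 rpm on the same animals immediately before 6 Hz stimulation, 1 h after ip dosing. A mouse falling three times within one minute was scored impaired.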
(In the rotarod test animals must keep their balance on a rotating rod.)

Data set [21] can be described thus: Ratio of drug level in brain to plasma in CD1 mouse at 400 mg/kg, ip after 2 hrs by LC-MS/MS analysis. Particulars: brain and plasma, read-out: BPR. Type of data set: ADME, organism-based. In outline:
as §3

Molecules are shown by their SMILES. Where only a bound is given, the exact number is not on record here.

As a reminder, the IC50 is the concentration that gives 50% inhibition. By AUC(0-t) is commonly meant exposure summed from dosing to a finite time, without extrapolation to infinity. Higher therefore signals high exposure. The term ED50 denotes the dose at which the effect has come halfway, by size or by number of responders. The term Tmax denotes the time from dosing to the highest level. For orientation: Cmax means the maximum level reached in the sampled fluid or tissue.

Chain of Voltage-gated inwardly rectifying potassium channel KCNH2 (Q12809 whole entry): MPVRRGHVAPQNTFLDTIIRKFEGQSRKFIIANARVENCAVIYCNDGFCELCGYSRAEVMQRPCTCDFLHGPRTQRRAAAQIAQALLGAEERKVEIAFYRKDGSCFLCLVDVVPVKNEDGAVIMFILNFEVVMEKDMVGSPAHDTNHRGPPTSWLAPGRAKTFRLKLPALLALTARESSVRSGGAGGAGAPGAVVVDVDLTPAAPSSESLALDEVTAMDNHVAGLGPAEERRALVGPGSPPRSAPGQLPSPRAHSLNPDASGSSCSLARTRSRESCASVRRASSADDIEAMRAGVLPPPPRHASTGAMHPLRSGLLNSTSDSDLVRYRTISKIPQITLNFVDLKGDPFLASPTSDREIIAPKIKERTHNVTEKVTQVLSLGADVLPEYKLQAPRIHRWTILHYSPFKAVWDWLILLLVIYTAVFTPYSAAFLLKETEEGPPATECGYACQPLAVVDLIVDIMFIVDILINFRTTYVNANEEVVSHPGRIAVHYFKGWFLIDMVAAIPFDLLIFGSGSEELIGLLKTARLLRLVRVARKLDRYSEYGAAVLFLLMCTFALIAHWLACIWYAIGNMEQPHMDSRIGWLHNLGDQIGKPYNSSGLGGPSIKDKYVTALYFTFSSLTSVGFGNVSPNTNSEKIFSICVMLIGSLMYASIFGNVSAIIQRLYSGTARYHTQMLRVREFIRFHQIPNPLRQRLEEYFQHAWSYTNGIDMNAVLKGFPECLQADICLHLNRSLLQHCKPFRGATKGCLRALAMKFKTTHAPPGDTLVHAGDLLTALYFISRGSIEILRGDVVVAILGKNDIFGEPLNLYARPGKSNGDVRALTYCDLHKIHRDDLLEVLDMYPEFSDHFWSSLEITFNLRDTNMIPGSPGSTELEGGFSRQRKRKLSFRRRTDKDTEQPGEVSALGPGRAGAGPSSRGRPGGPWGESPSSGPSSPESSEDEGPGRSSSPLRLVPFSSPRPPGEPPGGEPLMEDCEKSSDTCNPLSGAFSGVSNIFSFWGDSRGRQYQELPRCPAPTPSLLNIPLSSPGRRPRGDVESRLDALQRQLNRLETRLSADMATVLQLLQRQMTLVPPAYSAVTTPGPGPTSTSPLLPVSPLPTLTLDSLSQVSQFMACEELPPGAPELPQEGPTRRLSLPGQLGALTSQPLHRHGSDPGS
Chain of Cytochrome P450 3A4 (P08684 whole entry, canonical isoform): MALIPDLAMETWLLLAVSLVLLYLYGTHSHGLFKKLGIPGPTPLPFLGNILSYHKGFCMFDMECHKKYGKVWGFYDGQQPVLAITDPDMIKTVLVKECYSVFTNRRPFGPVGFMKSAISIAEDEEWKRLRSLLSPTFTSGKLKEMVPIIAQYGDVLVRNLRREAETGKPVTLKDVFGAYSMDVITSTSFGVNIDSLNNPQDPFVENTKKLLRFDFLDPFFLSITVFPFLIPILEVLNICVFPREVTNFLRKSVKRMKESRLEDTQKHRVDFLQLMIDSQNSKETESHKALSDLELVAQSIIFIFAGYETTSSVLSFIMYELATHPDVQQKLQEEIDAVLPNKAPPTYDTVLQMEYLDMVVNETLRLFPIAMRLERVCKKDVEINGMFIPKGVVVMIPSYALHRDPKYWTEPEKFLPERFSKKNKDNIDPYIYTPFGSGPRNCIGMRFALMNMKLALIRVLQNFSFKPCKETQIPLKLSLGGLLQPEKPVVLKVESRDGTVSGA
Chain of Cytochrome P450 2C19 (P33261 whole entry, canonical isoform): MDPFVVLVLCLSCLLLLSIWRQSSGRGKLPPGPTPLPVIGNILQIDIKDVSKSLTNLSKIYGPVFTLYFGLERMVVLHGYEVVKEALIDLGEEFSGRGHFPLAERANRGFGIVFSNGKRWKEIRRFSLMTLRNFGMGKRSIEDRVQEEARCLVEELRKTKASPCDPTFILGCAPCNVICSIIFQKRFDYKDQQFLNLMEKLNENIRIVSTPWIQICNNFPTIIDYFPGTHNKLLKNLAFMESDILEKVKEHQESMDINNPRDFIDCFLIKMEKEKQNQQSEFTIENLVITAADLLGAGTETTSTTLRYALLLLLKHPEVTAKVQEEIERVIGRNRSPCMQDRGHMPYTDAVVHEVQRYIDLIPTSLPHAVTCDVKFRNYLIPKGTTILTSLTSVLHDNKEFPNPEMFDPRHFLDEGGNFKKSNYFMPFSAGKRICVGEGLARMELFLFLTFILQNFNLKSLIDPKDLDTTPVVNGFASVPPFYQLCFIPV

Turning to `CC(C)CCNC1=CC(=O)c2ccccc2C1=O`, the Activity with Mus musculus [1] is 100%; in data set [3], “Toxic”; in data set [12] it was “Toxic”; with Mus musculus [16], 100%; in the data set listed under Danio rerio, 19%; in [20], “Non-Toxic”. In addition, the results for the IC50 (at Cytochrome P450 2C19; in [13]; against Cytochrome P450 3A4) were 16.4 µM, more than 30 µM and more than 100 µM, respectively. In addition, the concentration at 0.5 h was 3320 ng/g in data set [2] and 1260 ng/mL in [10]. The compound also gave a concentration at 8 h in data set [4] of 3220 ng/mL. Moreover, the Kp at 1 h in [5] was 2.33. Further, the AUC(0-t) was determined as 636 ng·h/mL in data set [6], 903 ng·h/mL in [17] and 1720 ng·h/mL in data set [19]. Moreover, the ED50 in the data set on Mus musculus [7] was 108 mg/kg. In addition, the Tmax in data set [8] worked out at 1 h. In addition, the concentration at 2 h in data set [9] worked out at 4930 ng/g; in data set [15], 2750 ng/mL. For the same compound, the Cmax in data set [11] is 1910 ng/mL; in data set [18], 320 ng/mL. In data set [14], the concentration at 1 h came to 3940 ng/g. Also, the Kp at 2 h in data set [21] stood at 1.79.

The values are drawn from ChEMBL document CHEMBL4602726, “Discovery of the First Vitamin K Analogue as a Potential Treatment of Pharmacoresistant Seizures” (J Med Chem, 2020).
